Results on four compounds are retold here after paper PMC9926436 (Doklady. Biochemistry and Biophysics, 2023).

A short description of series [1]: Cytostatic activity, cell growth. In kind it is cell-based. The settings on record: human, human embryonic lung (HEL) cells. The gist of the method: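 Cytostatic assay in HEL cells. Value is the cytotoxic concentration needed to reduce cell growth by 50%.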
Series [2] relates to human cytomegalovirus (HCMV), strain Davis. It counts as cell-based. The note with it: Human betaherpesvirus 5, HEL, read-out: Antiviral activity, EC50, Davis. The gist of the method: (§1)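 HEL (human embryonic lung) cell cultures infected with HCMV strain AD-169 or Davis. Antiviral activity scored as inhibition of virus-induced cytopathic effect or of plaque formation.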
Series [3] has as its system HCMV (strains AD-169 and Davis). Put plainly: Anti-HCMV activity in HEL cells, text statements not split by strain. In kind it is cell-based, human cytomegalovirus. The note with it: qualitative statement. The gist of the method: as §1

In general, CC50 refers to the concentration that lowers cell viability or growth by half. Read a high CC50 as better tolerance by the cells. Usually EC50 stands for the concentration needed to bring the measured effect to its halfway point.

In turn, `Nc1nc(O)c2ncn(COC(CO)CO)c2n1` [Ganciclovir, ganciclovir] gave a CC50 in series [1] above 350 µM. Besides, the half-maximal effective concentration (EC50) in series [2] was 9.21 µM.
Take `O=c1c2ccccc2n(CCCCCOc2ccc(Br)cc2)c(=O)n1Cc1cccc2ccccc12` [Compound 24, 1-[5-(4-bromophenoxy)pentyl]-3-(naphthalen-1-ylmethyl)quinazolin-2,4(1H,3H)-dione]: in series [3], the “Anti-HCMV activity in words” value was “inactive”. Moreover, in series [2], the EC50 was above 100 µM.
On the same counts, the results for `O=c1ccn(Cc2cccc3ccccc23)c(=O)n1CCCCCOc1ccc(Br)cc1` [Compound 27, 3-[5-(4-Bromophenoxy)pentyl]-1-(naphthalen-1-ylmethyl)uracil] are “more than one order of magnitude less active” and 44.7 µM.
In series [1], `Nc1ccn(C[C@@H](CO)OCP(=O)(O)O)c(=O)n1` [Cidofovir, cidofovir] came in with a CC50 above 300 µM. Further, the EC50 in series [2] turned out to be 1.49 µM.
